According to ChEMBL document CHEMBL1125201, “C-glycosidic analogues of lipid A and lipid X: synthesis and biological activities” (J Med Chem, 1991):

Tests used:
[1] = system: Mus musculus; assay: Survival rate of the nonspecific resistance against Pseudomonas aeruginosa infection after intraperitoneal administration in ten mice; assay type: functional; design: unit: surviving mice (of 10)
In short: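 Compound (12.5 mg/kg, single dose) given ip to myelosuppressed mice on day -1, then iv infection with P. aeruginosa (Δ12) on day 0 at an LD35 inoculum; 10 mice per group; survival counted after 4-day observation; LPS (S. abortus equi) ip control group.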

[2] = Compound was evaluated for lethal dose after intravenous administration; assay type: toxicity, organism-based; settings: mouse, in vivo
In short: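 Mice (C57BL/6, groups of six) given serial dilutions of compound iv via tail vein in pyrogen-free saline, with galactosamine 400 mg/kg ip given at the same time to sensitize to endotoxin; lethal toxicity recorded as LD50.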

[3] = system: Pseudomonas aeruginosa; assay: Compound was evaluated for effective dose required for the nonspecific resistance against Pseudomonas aeruginosa after intraperitoneal administration; assay type: functional; settings: ip
In short: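 Myelosuppressed mice got the compound ip on day -1 and were infected iv with P. aeruginosa (Δ12) on day 0 at an LD35 inoculum. Survival was scored over 4 days. ED50 was calculated by Probit analysis with confidence limits. Disaccharides were tested as lysine salts.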

CCCCCCCCCCC[C@@H](O)CC(=O)OC1C(O)C(CO)OC(CC(=O)O)[C@@H]1NC(C)=O (stereo not given in full)
Survival rate [1]: 1

CCCCCCCCCCC[C@@H](O)CC(=O)N[C@H]1C(CC(=O)O)OC(CO)C(O)C1OC(=O)C[C@H](O)CCCCCCCCCCC (stereo not given in full)
Survival rate [1]: 4

CCCCCCCCCCC[C@@H](O)CC(=O)NC1C(OCC2OC(CC(=O)O)C(NC(C)=O)C(OC(=O)C[C@H](O)CCCCCCCCCCC)C2O)OC(CO)C(O)C1OC(=O)C[C@H](O)CCCCCCCCCCC (stereo not given in full)
Survival rate [1]: 7

CCCCCCCCCCCCCC(=O)O[C@H](CCCCCCCCCCC)CC(=O)OC1C(O)C(CO)OC(OP(=O)(O)O)C1NC(=O)C[C@H](O)CCCCCCCCCCC (stereo not given in full)
LD50 [2]: 0.3 mg/kg | Survival rate [1]: 9 | ED50 [3]: 1.7 mg/kg

CCCCCCCCCCCCCC(=O)O[C@H](CCCCCCCCCCC)CC(=O)O[C@H]1[C@H](O)[C@H](CO)O[C@H](CC(=O)O)[C@@H]1NC(=O)C[C@H](O)CCCCCCCCCCC (stereo in doubt; 13a)
Survival rate [1]: 4

CCCCCCCCCCCCCC(=O)O[C@H](CCCCCCCCCCC)CC(=O)O[C@H]1[C@H](O)[C@H](CO)O[C@@H](CC(=O)O)[C@@H]1NC(=O)C[C@H](O)CCCCCCCCCCC
Survival rate [1]: 2

CCCCCCCCCCCCCC(=O)O[C@H](CCCCCCCCCCC)CC(=O)O[C@H]1[C@H](O)[C@H](CO)O[C@H](CC(=O)O)[C@@H]1NC(=O)C[C@H](O)CCCCCCCCCCC (stereo in doubt; 17b)
LD50 [2]: 0.2 mg/kg | Survival rate [1]: 9 | ED50 [3]: 1.8 mg/kg

CCCCCCCCCCC[C@@H](O)CC(=O)NC1C(OP(=O)(O)O)OC(CO)C(O)C1OC(=O)C[C@H](O)CCCCCCCCCCC (stereo not given in full)
Survival rate [1]: 0

CCCCCCCCCCC[C@@H](O)CC(=O)N[C@H]1C(CC(=O)O)OC(CO)C(O)C1O (stereo not given in full)
Survival rate [1]: 0

CCCCCCCCCCC[C@@H](O)CC(=O)NC1C(OCC2OC(OP(=O)(O)O)C(NC(=O)C[C@H](O)CCCCCCCCCCC)C(OC(=O)C[C@H](O)CCCCCCCCCCC)C2O)OC(CO)C(O)C1OC(=O)C[C@H](O)CCCCCCCCCCC (stereo not given in full)
LD50 [2]: 3.5 mg/kg | Survival rate [1]: 8 | ED50 [3]: 3.4 mg/kg

CCCCCCCCCCC[C@@H](O)CC(=O)NC1C(CC(=O)O)OC(COC2OC(CO)C(O)C(OC(=O)C[C@H](O)CCCCCCCCCCC)C2NC(=O)C[C@H](O)CCCCCCCCCCC)C(O)C1OC(=O)C[C@H](O)CCCCCCCCCCC (stereo not given in full)
LD50 [2]: ~5.2 mg/kg | Survival rate [1]: 10 | ED50 [3]: 1.5 mg/kg

CCCCCCCCCCC[C@@H](O)CC(=O)NC1C(OP(=O)(O)O)OC(CO)C(OC(=O)C[C@H](O)CCCCCCCCCCC)C1OC(=O)C[C@H](O)CCCCCCCCCCC (stereo not given in full)
LD50 [2]: 0.8 mg/kg | Survival rate [1]: 10 | ED50 [3]: 1.1 mg/kg

CCCCCCCCCCC[C@@H](O)CC(=O)NC1C(CC(=O)O)OC(CO)C(OC(=O)C[C@H](O)CCCCCCCCCCC)C1OC(=O)C[C@H](O)CCCCCCCCCCC (stereo not given in full)
LD50 [2]: 1 mg/kg | Survival rate [1]: 10 | ED50 [3]: 1.1 mg/kg
